Assay type in all cases: functional
The subject of assay [1] is Trichomonas vaginalis. Put plainly: In vitro cytostatic activity against Trichomonas vaginalis at a dose of 1 ug/ml after 24 hours. The procedure, abridged: (§1)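 T. vaginalis JH31A cultured in modified Diamond medium plus equine serum, 37 °C, 5% CO2. Compounds added at 100, 10 and 1 µg/ml 6 h post-seeding (0 h). Neubauer-chamber counts of viable parasites at 24 and 48 h. Cytostatic activity is the percentage growth inhibition relative to untreated controls.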

Assay [2] has as its system Trichomonas vaginalis. Put plainly: In vitro cytostatic activity against Trichomonas vaginalis at a dose of 1 ug/ml after 48 hours. The procedure, abridged:
as §1

The test system of assay [3] is Trichomonas vaginalis. Put plainly: In vitro cytostatic activity against Trichomonas vaginalis at a dose of 10 ug/ml after 24 hours. The procedure, abridged: as §1
For assay [4], the system named is Trichomonas vaginalis. The experiment in a line: In vitro cytocidal activity against Trichomonas vaginalis at a dose of 10 ug/ml after 48 hours. The procedure, abridged: (§2)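 T. vaginalis strain JH31A grown in modified Diamond medium with equine serum at 37 °C, 5% CO2. Test agents added 6 h after seeding (0 h). Viable protozoa counted by Neubauer chamber after 24 and 48 h incubation at 37 °C. Cytocidal activity is the percentage reduction in viable organisms relative to untreated controls, from microscopic counts.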

The subject of assay [5] is Trichomonas vaginalis. Put plainly: In vitro cytocidal activity against Trichomonas vaginalis at a dose of 100 ug/ml after 24 hours. In short, it runs like this: as §2
Assay [6] relates to Trichomonas vaginalis. The experiment in a line: In vitro cytocidal activity against Trichomonas vaginalis at a dose of 100 ug/ml after 48 hours. In short, it runs like this:
as §2

The test system of assay [7] is Trichomonas vaginalis. Put plainly: In vitro cytostatic activity against Trichomonas vaginalis at a dose of 10 ug/ml after 48 hours. The procedure, abridged:
as §1

Assay [8] concerns Trichomonas vaginalis. Put plainly: In vitro cytostatic activity against Trichomonas vaginalis at a dose of 100 ug/ml after 24 hours. In short, it runs like this:
as §1

In assay [9] the test system is Trichomonas vaginalis. Put plainly: In vitro cytostatic activity against Trichomonas vaginalis at a dose of 100 ug/ml after 48 hours. The procedure, abridged:
as §1

Assay [10] has as its system Trichomonas vaginalis. Put plainly: In vitro cytocidal activity against Trichomonas vaginalis at a dose of 1 mg/mL after 24 hours. The procedure, abridged:
as §2

Assay [11] deals with Trichomonas vaginalis. The experiment in a line: In vitro cytocidal activity against Trichomonas vaginalis at a dose of 1 mg/mL after 48 hours. In short, it runs like this: as §2
Assay [12] concerns Trichomonas vaginalis. Put plainly: In vitro cytocidal activity against Trichomonas vaginalis at a dose of 2 mg/ml after 24 hours. The procedure, abridged:
as §2

Assay [13] concerns Trichomonas vaginalis. The experiment in a line: In vitro cytocidal activity against Trichomonas vaginalis at a dose of 2 mg/ml after 48 hours. In short, it runs like this: as §2
In assay [14] the test system is Trichomonas vaginalis. Put plainly: In vitro cytocidal activity against Trichomonas vaginalis at a dose of 0.5 mg/ml after 24 hours. The procedure, abridged:
as §2

Assay [15] relates to Trichomonas vaginalis. Put plainly: In vitro cytocidal activity against Trichomonas vaginalis at a dose of 0.5 mg/ml after 48 hours. In short, it runs like this: as §2

For `CN1CC(=O)N(C)c2cc([N+](=O)[O-])ccc21`, the Cytostatic activity in assay [1] is recorded as 0%; in assay [2] it was 0%; in assay [3], 71.11%. In addition, the Cytocidal activity in assay [4] is on record as 92.03%; in assay [5] it was 100%; in assay [6], 100%.

Regarding `CN1CC(=O)Nc2cc([N+](=O)[O-])ccc21`, the Cytostatic activity is reported as 0% in assay [1], 8.32% in assay [2], 59.05% in [3] and 13.97% in assay [7]. The Cytocidal activity in [5] and in assay [6] was 100% each time.

Consider `O=C1Nc2cc([N+](=O)[O-])ccc2N2CCCCC12` (centres undefined), for which the Cytostatic activity was found to be 0% in [1], 0% in assay [2], 57.45% in assay [3] and 75.15% in [7]. In addition, the Cytocidal activity in assay [5] worked out at 98.43%; in assay [6], 100%.

For the molecule `O=C1Nc2cc([N+](=O)[O-])ccc2N2Cc3ccccc3CC12` (centres undefined), the Cytostatic activity in assay [1] was 0%; in assay [2], 0%; in assay [3] it was 51.82%; in assay [7] it was 37.15%; in [8], 85.53%; in assay [9] it was 81.25%.

On to `CN1C(=O)C[N+](C)(C)c2ccc([N+](=O)[O-])cc21.[Cl-]`, for which the Cytostatic activity in assay [1] came out at 0.17%; in assay [2], 0.78%; in [3], 72.85%; in [7], 1.13%. Besides, the Cytocidal activity in assay [5] and in [6] was 100% throughout.

`O=C1CN(CCCCCCCl)c2ccc([N+](=O)[O-])cc2N1`: the Cytostatic activity in assay [1] was 8.76%; in assay [2], 0%; in [3], 79.28%; in assay [7], 30.56%. Besides, the results for the Cytocidal activity in [5] and in assay [6] were 99.15% and 99.83%, respectively.

Consider `O=C1Nc2cc([N+](=O)[O-])ccc2N2CCCC12` (centres undefined), for which the Cytostatic activity in [1] was determined as 11.09%; in [2] it was 17.32%; in assay [3] it was 33.48%; in [7] it was 54.22%. The Cytocidal activity in assay [5] worked out at 59.99%; in assay [6] it was 100%.

Consider `CN1C(=O)CN(CCCCCCl)c2ccc([N+](=O)[O-])cc21`, for which the Cytostatic activity in assay [1] is 0%; in assay [2], 69.96%; in assay [3] it was 72.68%. In addition, the results for the Cytocidal activity in assay [4], in assay [5] and in assay [6] were 93.94%, 100% and 100%, respectively.

As for `Cc1ncc([N+](=O)[O-])n1CCO` [METRONIDAZOLE], the Cytocidal activity in assay [10] is recorded as 99.18%; in assay [11] it was 99.72%; in [12], 99.63%; in [13], 100%; in assay [14], 98.19%; in assay [15], 98.79%.

Source of the values: ChEMBL document CHEMBL1139586, “A linear discrimination analysis based virtual screening of trichomonacidal lead-like compounds: outcomes of in silico studies supported by experimental results” (2005).
